{"data": "Experimental data gathered from unrelated publications", "note": "Protocols differ between the studies behind these lines."}
{"Structure (SMILES)": "Cc1ccc(C2CC2C(=O)NC(C(N)=O)c2ccccc2)cc1C (stereo not drawn)", "target or system": "Chikungunya virus", "test": "viral replication, luciferase", "test system": "BHK-21", "setting": "16 h", "measurement": "IC50", "result": "> 100 µM"}
{"Structure (SMILES)": "O=C1O[C@H]([C@@H](O)CO)C(O)=C1O", "test": "DPPH scavenging", "measurement": "IC50", "result": "10.2 µM"}
{"Structure (SMILES)": "O=C(Nc1ccc(O)cc1)c1ccccc1O", "target or system": "Chikungunya virus", "test": "viral replication, luciferase", "test system": "BHK-21", "setting": "16 h", "measurement": "IC50", "result": "> 100 µM"}
{"Structure (SMILES)": "Cc1c2ccncc2c(C)c2c1[nH]c1ccccc12", "target or system": "THP-1", "test": "TNF-α release, inhibitor, ELISA", "setting": "17 h, LPS-stimulated", "measurement": "IC50", "result": "0.44 µM"}
{"Structure (SMILES)": "O=C(Nc1ncc([N+](=O)[O-])s1)c1cc(Cl)ccc1Cl", "target or system": "Chikungunya virus", "test": "viral replication, luciferase", "test system": "BHK-21", "setting": "16 h", "measurement": "IC50", "result": "8.3 µM"}
{"Structure (SMILES)": "CO/N=C1\\CN(c2nc3c(cc2F)c(=O)c(C(=O)O)cn3C2CC2)CC1CN (stereo not drawn)", "target or system": "Haemophilus influenzae", "test": "microbial growth", "measurement": "MIC", "result": "2 µg/mL"}
{"Structure (SMILES)": "C[C@]12CCC(=O)C(O)=C1CC[C@@H]1[C@@H]2CC[C@]2(C)C(=O)CC[C@@H]12", "target or system": "FaDu", "test": "cell growth or viability", "setting": "72 h", "measurement": "IC50", "result": "> 20 µM"}
{"Structure (SMILES)": "Cc1cc(C(C)(C)C)c(O)c(C(C)(C)C)c1", "test": "DPPH scavenging, absorbance", "setting": "30 min", "measurement": "IC50", "result": "308 µM"}
{"Structure (SMILES)": "COc1c2c(cc3c1OCO3)[C@]13C=C[C@H](OC)C[C@@H]1[N@](C2)C[C@H]3OC(=O)c1ccc2ccccc2c1", "target or system": "SAOS-2", "test": "cell growth or viability, WST-1", "measurement": "IC50", "result": "> 10 µM"}
{"Structure (SMILES)": "O=C(Nc1ncc([N+](=O)[O-])s1)c1ccccc1O", "target or system": "Chikungunya virus", "test": "viral replication, luciferase", "test system": "BHK-21", "setting": "16 h", "measurement": "IC50", "result": "13.1 µM"}
{"Structure (SMILES)": "C[C@H]1COc2c(N3CCN(C)CC3)c(F)cc3c(=O)c(C(=O)O)cn1c23", "target or system": "Haemophilus influenzae", "test": "microbial growth", "measurement": "MIC", "result": "> 4 µg/mL"}
{"Structure (SMILES)": "O=c1c(O)c(-c2ccc(O[C@@H]3O[C@H](CO)[C@@H](O)[C@H](O)[C@H]3O)c(O)c2)oc2cc(O)cc(O)c12", "test": "DPPH scavenging, absorbance", "measurement": "IC50", "result": "28.5 µg/mL"}
